{"source": "ChEMBL document CHEMBL1629494", "about": "“New amino acid esters of salicylanilides active against MDR-TB and other microbes” (Eur J Med Chem, 2010)", "format_in_all_cases": "functional", "key": {"Lichtheimia corymbifera [1]": {"system": "Lichtheimia corymbifera", "experiment": "Antifungal activity against Absidia corymbifera 272 after 24 hrs by broth microdilution method", "details": "Lichtheimia corymbifera, 272, 24 h"}, "Candida tropicalis [2]": {"system": "Candida tropicalis", "experiment": "Antifungal activity against Candida tropicalis 156 after 48 hrs by broth microdilution method", "details": "Candida tropicalis, 156, 48 h"}, "Candida albicans [3]": {"system": "Candida albicans", "experiment": "Antifungal activity against Candida albicans ATCC 44859 after 24 hrs by broth microdilution method", "details": "ATCC 44859, 24 h"}, "Candida albicans [4]": {"system": "Candida albicans", "experiment": "Antifungal activity against Candida albicans ATCC 44859 after 48 hrs by broth microdilution method", "details": "ATCC 44859, 48 h"}, "Aspergillus fumigatus [5]": {"system": "Aspergillus fumigatus", "experiment": "Antifungal activity against Aspergillus fumigatus 231 after 48 hrs by broth microdilution method", "details": "Aspergillus fumigatus, 231, 48 h"}, "Nakaseomyces glabratus [6]": {"system": "Nakaseomyces glabratus", "experiment": "Antifungal activity against Candida glabrata 20/I after 24 hrs by broth microdilution method"}, "Trichosporon beigelii [7]": {"system": "Trichosporon beigelii", "experiment": "Antifungal activity against Trichosporon beigelii 1188 after 48 hrs by broth microdilution method", "details": "Trichosporon beigelii, 1188, 48 h"}, "[8]": {"system": "Trichophyton mentagrophytes", "experiment": "Antifungal activity against Trichophyton mentagrophytes after 24 hrs by broth microdilution method"}, "Aspergillus fumigatus [9]": {"system": "Aspergillus fumigatus", "experiment": "Antifungal activity against Aspergillus fumigatus 231 after 24 hrs by broth microdilution method", "details": "Aspergillus fumigatus, 231, 24 h"}, "Pichia kudriavzevii [10]": {"system": "Pichia kudriavzevii", "experiment": "Antifungal activity against Candida krusei E28 after 48 hrs by broth microdilution method", "details": "E28, 48 h"}, "Pichia kudriavzevii [11]": {"system": "Pichia kudriavzevii", "experiment": "Antifungal activity against Candida krusei E28 after 24 hrs by broth microdilution method", "details": "E28, 24 h"}, "Candida tropicalis [12]": {"system": "Candida tropicalis", "experiment": "Antifungal activity against Candida tropicalis 156 after 24 hrs by broth microdilution method", "details": "Candida tropicalis, 156, 24 h"}, "Lichtheimia corymbifera [13]": {"system": "Lichtheimia corymbifera", "experiment": "Antifungal activity against Absidia corymbifera 272 after 48 hrs by broth microdilution method", "details": "Lichtheimia corymbifera, 272, 48 h"}, "Trichosporon beigelii [14]": {"system": "Trichosporon beigelii", "experiment": "Antifungal activity against Trichosporon beigelii 1188 after 24 hrs by broth microdilution method", "details": "Trichosporon beigelii, 1188, 24 h"}, "Nakaseomyces glabratus [15]": {"system": "Nakaseomyces glabratus", "experiment": "Antifungal activity against Candida glabrata 20/I after 48 hrs by broth microdilution method"}, "[16]": {"system": "Trichophyton mentagrophytes", "experiment": "Antifungal activity against Trichophyton mentagrophytes after 48 hrs by broth microdilution method"}, "Mycobacterium kansasii [17]": {"system": "Mycobacterium kansasii", "experiment": "Antimycobacterial activity against Mycobacterium kansasii 235/80 after 21 days by micromethod", "details": "235/80, 504 h", "method_in_brief": "(§1)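 Micromethod in Sula semisynthetic medium, with compounds added as DMSO solutions at 1000, 500, 250, 125, 62, 32, 16, 8, 4, 2, 1, 0.5, 0.25. Inoculum dilutions: H37Rv 10^-3; M. avium 330/88 10^-5; M. kansasii 235/80 10^-4; M. kansasii 6509/96 10^-5. Incubated at 37 °C, read at 14 and 21 days, and at 7 days for M. kansasii. MIC was the lowest concentration inhibiting growth.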"}, "Mycobacterium kansasii [18]": {"system": "Mycobacterium kansasii", "experiment": "Antimycobacterial activity against Mycobacterium kansasii 6509/96 after 7 days by micromethod", "details": "6509/96, 168 h", "method_in_brief": "as §1"}, "Mycobacterium kansasii [19]": {"system": "Mycobacterium kansasii", "experiment": "Antimycobacterial activity against Mycobacterium kansasii 235/80 after 7 days by micromethod", "details": "235/80, 168 h", "method_in_brief": "as §1"}, "Mycobacterium kansasii [20]": {"system": "Mycobacterium kansasii", "experiment": "Antimycobacterial activity against Mycobacterium kansasii 6509/96 after 14 days by micromethod", "details": "6509/96, 336 h", "method_in_brief": "as §1"}, "[21]": {"system": "Mycobacterium tuberculosis", "experiment": "Antimycobacterial activity against Mycobacterium tuberculosis H37Rv 331/88 after 21 days by micromethod", "details": "H37Rv 331/88, 504 h", "method_in_brief": "as §1"}, "Mycobacterium avium [22]": {"system": "Mycobacterium avium", "experiment": "Antimycobacterial activity against multidrug-resistant Mycobacterium avium 330/88 after 14 days by micromethod", "details": "330/88, 336 h", "method_in_brief": "as §1"}, "Mycobacterium avium [23]": {"system": "Mycobacterium avium", "experiment": "Antimycobacterial activity against multidrug-resistant Mycobacterium avium 330/88 after 21 days by micromethod", "details": "330/88, 504 h", "method_in_brief": "as §1"}, "Mycobacterium kansasii [24]": {"system": "Mycobacterium kansasii", "experiment": "Antimycobacterial activity against Mycobacterium kansasii 235/80 after 14 days by micromethod", "details": "235/80, 336 h", "method_in_brief": "as §1"}, "[25]": {"system": "Mycobacterium tuberculosis", "experiment": "Antimycobacterial activity against Mycobacterium tuberculosis H37Rv 331/88 after 14 days by micromethod", "details": "H37Rv 331/88, 336 h", "method_in_brief": "as §1"}, "Mycobacterium kansasii [26]": {"system": "Mycobacterium kansasii", "experiment": "Antimycobacterial activity against Mycobacterium kansasii 6509/96 after 21 days by micromethod", "details": "6509/96, 504 h", "method_in_brief": "as §1"}}, "data": [{"smiles": "OC(Cn1cncn1)(Cn1cncn1)c1ccc(F)cc1F", "note": "[FLUCONAZOLE]", "values": [{"measurement": "MIC", "setting": "Lichtheimia corymbifera [1]", "result": "> 125", "unit": "µM"}, {"measurement": "MIC", "setting": "Candida tropicalis [2]", "result": "> 125", "unit": "µM"}, {"measurement": "MIC", "setting": "Candida albicans [3]", "result": 0.06, "unit": "µM"}, {"measurement": "MIC", "setting": "Candida albicans [4]", "result": 0.12, "unit": "µM"}, {"measurement": "MIC", "setting": "Aspergillus fumigatus [5]", "result": "> 125", "unit": "µM"}, {"measurement": "MIC", "setting": "Nakaseomyces glabratus [6]", "result": 0.98, "unit": "µM"}, {"measurement": "MIC", "setting": "Trichosporon beigelii [7]", "result": 0.48, "unit": "µM"}, {"measurement": "MIC", "setting": "[8]", "result": 1.95, "unit": "µM"}, {"measurement": "MIC", "setting": "Aspergillus fumigatus [9]", "result": "> 125", "unit": "µM"}, {"measurement": "MIC", "setting": "Pichia kudriavzevii [10]", "result": 15.6, "unit": "µM"}, {"measurement": "MIC", "setting": "Pichia kudriavzevii [11]", "result": 3.91, "unit": "µM"}, {"measurement": "MIC", "setting": "Candida tropicalis [12]", "result": 0.12, "unit": "µM"}, {"measurement": "MIC", "setting": "Lichtheimia corymbifera [13]", "result": "> 125", "unit": "µM"}, {"measurement": "MIC", "setting": "Trichosporon beigelii [14]", "result": 0.24, "unit": "µM"}, {"measurement": "MIC", "setting": "Nakaseomyces glabratus [15]", "result": 3.91, "unit": "µM"}, {"measurement": "MIC", "setting": "[16]", "result": 3.91, "unit": "µM"}]}, {"smiles": "NNC(=O)c1ccncc1", "note": "[ISONIAZID]", "values": [{"measurement": "MIC", "setting": "Mycobacterium kansasii [17]", "result": "> 250", "unit": "µM"}, {"measurement": "MIC", "setting": "Mycobacterium kansasii [18]", "result": 2, "unit": "µM"}, {"measurement": "MIC", "setting": "Mycobacterium kansasii [19]", "result": "> 250", "unit": "µM"}, {"measurement": "MIC", "setting": "Mycobacterium kansasii [20]", "result": 4, "unit": "µM"}, {"measurement": "MIC", "setting": "[21]", "result": 0.5, "unit": "µM"}, {"measurement": "MIC", "setting": "Mycobacterium avium [22]", "result": "> 250", "unit": "µM"}, {"measurement": "MIC", "setting": "Mycobacterium avium [23]", "result": "> 250", "unit": "µM"}, {"measurement": "MIC", "setting": "Mycobacterium kansasii [24]", "result": "> 250", "unit": "µM"}, {"measurement": "MIC", "setting": "[25]", "result": 0.5, "unit": "µM"}, {"measurement": "MIC", "setting": "Mycobacterium kansasii [26]", "result": 4, "unit": "µM"}]}]}
